Hits are enriched below; roughly 2.3% of the tested compounds scored in any of these assays.
Cneo AK release: Cryptococcus neoformans lysis via adenylate kinase release. C. neoformans lysis, adenylate kinase release luminescence, 4 h; normalised: neutral wells 0, clomiphene wells 100. hit rate 0.2% among 360,000. lysis activity, % at 15 µM;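 active means mean lysis activity across replicates of at least 80%, whatever share of replicates individually reach that level; inactive means mean lysis activity below 80%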
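Assay system: C. neoformans cells. Amount: yeast cell density of 5 × 10^6 cells/mL. Technique: AK luminescence. Buffer or medium: YPD. Times: static 4 h at 37 °C with compound, 1 h detection. Dosing: single-point compound dose. Read-out: lysis from increased AK signal.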
DENV2 CPE rescue: inhibitors of DENV2 cytopathic effect | DENV2-infected cells, cytopathic effect rescue, plate reader | CPE inhibition, % at 9.99 µM | hit rate 1.7% among 350,000 | AID 651640; in the data active means CPE inhibition above about 20%, passing the limit was not always enough; inconclusive means no clear call, values can overlap the other calls; tested in BHK-21 cells;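 further: 0% = median of neutral control wells and 100% = median of positive control wells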
C2C12 statin: suppressors of simvastatin-induced myotoxicity in C2C12 myotubes. ATP luminescence, 48 h; scaled: DMSO 0, geranylgeraniol control 100. rescue of ATP level, % at 7.49 µM. hit rate 0.78% among 330,000. AID 602340;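 active means mean ATP rescue above about 67%, or every replicate alone reaching that limit, limit read from the data, passing the limit was not always enough; inconclusive means no clear call, values can overlap the other calls; inactive means mean under the limit and some replicate under it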;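 further: myotubes were challenged with 10 µM simvastatin during compound exposure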
PDI inh: blocks human protein disulfide isomerase activity; PDI insulin aggregation turbidity, A650, 90 min; inhibition, % at 10 µM; hit rate 0.052% among 350,000; AID 588391;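 active means mean inhibition across replicates of 30% or more, whatever share of single replicates reach that level; inconclusive means mean inhibition below 30% while every single replicate reaches 30%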
CFTR F508del cor: CFTR F508del correction in bronchial cells | activity (quench increase), % at 7.58 µM | hit rate 0.36% among 350,000 | CFBE cells, YFP halide quenching; stimulated with forskolin plus potentiator P3; % fluorescence drop versus neutral controls;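 active means mean added fluorescence quench of at least 8% versus neutral control, with both replicates also reaching 8%; inconclusive means only one of the mean or replicate conditions met; inactive means mean below 8% and not both replicates reaching 8%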;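 further: cells transiently co-express mutant CFTR-F508del with the halide-sensitive YFP; corrector assay measuring rescue of mutant channel to the surface after 24 h compound exposure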
ERp5 inh: ERp5 (human) disulfide isomerase inhibition; AID 651711; hit rate 0.05% among 350,000; Q15084; ERp5 insulin aggregation, absorbance 650 nm, 90 min; inhibition, % at 9.99 µM;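 active means mean replicate inhibition above about 25%, with every replicate also reaching it, limit read from the data, passing the limit was not always enough; inconclusive means only one of those two criteria met; inactive means neither criterion met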
Target sequence (Q15084 whole entry, looked up): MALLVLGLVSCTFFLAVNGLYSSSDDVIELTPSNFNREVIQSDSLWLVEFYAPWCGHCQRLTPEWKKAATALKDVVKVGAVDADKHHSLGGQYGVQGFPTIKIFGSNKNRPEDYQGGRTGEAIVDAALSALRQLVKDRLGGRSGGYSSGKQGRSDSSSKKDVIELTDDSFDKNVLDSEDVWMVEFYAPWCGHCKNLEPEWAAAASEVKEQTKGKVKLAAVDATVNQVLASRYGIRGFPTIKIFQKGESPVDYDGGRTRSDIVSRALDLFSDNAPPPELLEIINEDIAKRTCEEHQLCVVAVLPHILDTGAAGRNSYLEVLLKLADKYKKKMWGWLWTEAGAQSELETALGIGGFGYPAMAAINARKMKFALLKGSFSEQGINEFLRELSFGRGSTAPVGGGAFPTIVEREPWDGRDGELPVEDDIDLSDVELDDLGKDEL
Starred values were filed as active, the others as inactive; ? = inconclusive; . = not tested or not shown; ! = not confirmed by another sample.

SMILES	Cneo AK release	DENV2 CPE rescue	C2C12 statin	PDI inh	CFTR F508del cor	ERp5 inh
Cn1nc(C(=O)N2CCN(c3ccccc3F)CC2)c2c1-c1ccccc1S(=O)(=O)C2	.	-2.9	1.4	4.0	-0.4	3.1
COc1ccccc1CNC(=O)C[C@@H]1CC[C@H](NC(=O)CC2CC2)[C@@H](CO)O1	-2.9	-1.1	-3.6	.	-0.7	-0.8
O=C1/C(=C/c2cccnc2)Sc2ccccc21	0.1	.	93.0*	5.0	.	.
Cc1ccccc1CNCc1cccnc1	.	.	0.7	10.4	.	.
Cc1ccc(OCC(O)CNC(=O)c2ccccc2C(=O)O)cc1 (stereo not given)	-6.5	.	104.9*	-21.2	.	.
O=C1NC(Cc2ccccc2)c2nc3ccc(Cl)cc3c(=O)n2-c2ccccc21 (stereo not given)	.	68.1*	.	.	-3.3	-3.6
C[C@@H]1CN([C@@H](C)CO)C(=O)c2cccc(N(C)C)c2O[C@H]1CN(C)C(=O)Nc1ccccc1	-0.2	30.3*	31.9	.	1.0	-1.8
COc1ccc([C@@H]2[C@@H](C)N(c3ccccc3)c3ccccc3C(=O)N2Cc2ccccc2)cc1	-2.5	85.8*	-2.4	6.2	-2.0	0.5
COCC#Cc1cnc2c(c1)C(=O)N([C@@H](C)CO)C[C@H](C)[C@H](CN(C)C(=O)c1cccc(F)c1)O2	-4.5	-3.6	-8.3	.	-0.4	2.4
C/C=C/c1ccc([C@H]2[C@@H](CO)N(CC3CC3)C23CN(S(C)(=O)=O)C3)cc1	.	51.2*	.	.	0.4	-1.4
Cn1cc([N+](=O)[O-])c(C(=O)Nc2ccc(C3CCCCC3)cc2)n1	.	9.0	.	4.6	-5.1	2.3
CCCNC(=O)N[C@H]1C=C[C@H](CC(=O)N2CCN(C)CC2)O[C@H]1CO	-5.2	-9.9	-1.7	.	-0.5	-3.9
COCC(=O)N1[C@H](CO)[C@H]2c3ccccc3N(C(=O)c3cccc(OC)c3)C[C@H]21	-2.4	54.9*	-6.3	.	-1.5	-1.7
COc1ccc(CNC(=O)c2cc3c(c(-c4cccc(-c5ccc(C#N)cc5)c4)n2)[C@@H](CCO)N([S@](=O)C(C)(C)C)C3)cc1	4.6	8.3	-16.8	.	12.0*	-2.5
COc1ccc2c3c([nH]c2c1)[C@@H](CO)N(C(=O)Nc1ccc(F)cc1)CC31CCN(Cc2cc(-c3ccccc3)on2)CC1	.	-5.4	.	.	1.9	-4.1
CC1(C(=O)NS(=O)(=O)c2cccc(Cl)c2)CCN1C(=O)COc1ccc(Cl)cc1 (stereo not given)	-3.3	85.5*	1.4	1.6	-0.2	5.5
CCC(=O)N(C)C[C@@H]1Oc2cc(C#Cc3ccncc3)ccc2S(=O)(=O)N([C@H](C)CO)C[C@H]1C	-0.3	-6.4	25.9	.	1.4	-1.3
C[C@@H]1CN([C@@H](C)CO)C(=O)c2cccc(NS(=O)(=O)c3cccs3)c2O[C@@H]1CN(C)C(=O)Nc1cccc2ccccc12	-2.1	43.0*	13.4	.	-2.2	-1.2
COc1ccccc1NC(=O)N1C[C@@H]2[C@H](c3ccccc31)[C@H](CO)N2C(C)=O	-2.7	-10.3	-5.8	.	-0.5	0.9
CSCCC(N=C1NS(=O)(=O)c2ccccc21)C(=O)NCc1ccccc1F (stereo not given)	-1.2	4.2	.	0.5	0.1	3.4
C[C@@]12CCC=C[C@H]1[C@H](c1ccc3ccccc3c1)N(Cc1ccccc1)C2=O	-3.8	.	2.3	2.1	-0.3	0.8
CCCCCCC(=O)O	0.0	58.1*	-14.2	.	-0.1	3.1
C[C@@H]1CN([C@@H](C)CO)C(=O)Cc2cc(NS(C)(=O)=O)ccc2O[C@@H]1CN(C)Cc1ccncc1	0.4	-4.4	2.2	.	-0.3	-18.4
C[C@@H]1CN([C@H](C)CO)C(=O)Cc2cc(NC(=O)CCN3CCOCC3)ccc2O[C@H]1CN(C)Cc1ccc(-c2ccccc2)cc1	.	-2.0	6.3	.	0.0	7.0
CO[C@@H]1CN(C)C(=O)c2ccc(NC(C)=O)cc2OC[C@@H](C)N(C(=O)CN2CCOCC2)C[C@@H]1C	0.9	28.1*	7.3	.	-0.2	-9.3
SMILES	Cneo AK release	DENV2 CPE rescue	C2C12 statin	PDI inh	CFTR F508del cor	ERp5 inh
CCCNC(=O)N(C)C[C@H]1Oc2ncc(C3=CCCCC3)cc2C(=O)N([C@@H](C)CO)C[C@@H]1C	0.1	0.4	8.2	.	-0.2	2.4
Cc1cc2ccccn2c1C(=O)c1ccccc1Br	-4.6	41.7*	6.6	2.7	4.5	2.8
Cc1ccccc1S(=O)(=O)N1CC(=O)N2[C@@H](CO)[C@@H](c3ccc(C#CCN(C)C)cc3)[C@@H]2C1	.	?	.	.	3.0	-9.5
Cc1nc2ccc(N)cc2s1	-0.6	?	3.2	3.3	-1.3	11.9
COC(=O)c1ccc(CSc2nc(N3CCOCC3)c3c(c2C#N)CC(C)(C)OC3)o1	-1.4	.	80.8*	10.9	.	.
CCNC(=O)Nc1ccc2c(c1)C(=O)N(C)[C@H]1CC[C@@H](CC(=O)Nc3ccccc3)O[C@@H]1CO2	-4.1	3.7	3.8	.	-0.4	-3.8
Brc1ccc2c(c1)C(C1=NCCN1)c1ccccc1CS2 (stereo not given)	-0.5	?	.	14.9	10.8*	5.3
Cc1noc(C)c1NC(=O)Nc1ccc2c(c1)C(=O)N([C@H](C)CO)C[C@H](C)[C@H](CN(C)Cc1ccc(Cl)c(Cl)c1)OCCCC[C@H](C)O2	-4.0	26.6*	.	.	-0.7	2.1
CN1[C@@H]2c3ccc(-c4cccnc4)c(=O)n3C[C@@H]2[C@@H](CO)[C@@H]1C(=O)N1CCc2ccccc2C1	113.2*	-7.1	22.5	.	0.6	-0.2
C[C@H](CO)N1C[C@H](C)[C@H](CN(C)C(=O)Nc2ccc(F)cc2)OCCCC[C@H](C)Oc2ccc(NC(=O)c3ccccc3)cc2C1=O	-1.8	83.8*	.	.	-2.3	0.9
C[C@@H]1CN([C@H](C)CO)C(=O)c2cc(C3=CCCC3)cnc2O[C@@H]1CN(C)C(=O)Nc1cccc(F)c1	1.0	0.8	-4.2	.	0.6	6.0
CN(C)C(=O)c1cccc(-c2cccc(-c3nc(C(=O)N4CCCCC4)cc4c3[C@@H](CCO)N([S@](=O)C(C)(C)C)C4)c2)c1	-22.4	2.9	3.3	.	2.0	1.4
COc1ccc(NC(=O)Nc2cccc3c2O[C@H](CN(C)Cc2ccccc2)[C@H](C)CN([C@H](C)CO)C3=O)cc1	38.7	29.5*	-26.1	.	0.7	-0.6
COc1cccc(S(=O)(=O)N(C)C[C@@H]2Oc3cc(C4=CCCC4)ccc3S(=O)(=O)N([C@@H](C)CO)C[C@H]2C)c1	2.0	-3.5	-160.1	.	9.3*	-1.3
C[C@@H]1CN([C@@H](C)CO)C(=O)c2cc(NC(=O)CCC(F)(F)F)ccc2O[C@@H]1CN(C)CC1CCCCC1	9.0	22.1*	20.2	.	-0.3	-6.0
O=C(Nc1ccc2c(c1)[C@@H]1C[C@@H](CC(=O)N3CCOCC3)O[C@@H](CO)[C@@H]1O2)NC1CCCCC1	-4.3	23.1*	-3.6	.	-2.7	-1.3
C[C@@H]1CN([C@@H](C)CO)C(=O)c2cc(Br)cnc2O[C@H]1CN(C)Cc1cccc(F)c1	-1.4	-6.1	.	.	-1.5	36.9*!
O=C(NCc1ccccc1)C(c1ccncc1)n1c(=O)c(-c2ccccc2)nc2ccccc21 (stereo not given)	.	39.7*	.	.	0.3	1.0
COc1cccc(S(=O)(=O)N(C)C[C@H]2OCc3ccccc3-c3ccccc3C(=O)N([C@H](C)CO)C[C@H]2C)c1	0.2	1.0	-5.1	.	-1.7	-6.7
CCC(=O)c1cn(CC(=O)Nc2cccc(C)c2)c2ccccc12	4.9	69.1*	13.5	-2.3	-0.4	0.2
